The source of these data is the M2OR odorant receptor database.

Common to all, as to conditions: stereoisomer not certain
In one experiment the target is T1, OR5AC2 (Homo sapiens) (UniProt Q9NZP5).
T1 sequence (whole entry): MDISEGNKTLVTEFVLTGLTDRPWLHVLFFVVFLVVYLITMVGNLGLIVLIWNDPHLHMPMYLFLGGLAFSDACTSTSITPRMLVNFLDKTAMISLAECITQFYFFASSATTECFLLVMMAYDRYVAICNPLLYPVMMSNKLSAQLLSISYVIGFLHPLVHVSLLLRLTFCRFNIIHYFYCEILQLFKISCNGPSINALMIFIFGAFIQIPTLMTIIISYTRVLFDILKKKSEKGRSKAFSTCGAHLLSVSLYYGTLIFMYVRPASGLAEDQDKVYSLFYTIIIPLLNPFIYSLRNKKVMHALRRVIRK
The procedure, abridged: (§1)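 Whether a receptor–molecule pair is responsive (active) rests on the original authors' judgment that its measured signal was statistically different from baseline. Pairs without that judgment are non-responsive (inactive). Sources used varied assay methods, commonly transient luciferase assays in mammalian cell lines.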

For the next experiment, the target named is T2, OR5AN1 (Homo sapiens) (UniProt Q8NGI8).
T2 sequence (whole entry): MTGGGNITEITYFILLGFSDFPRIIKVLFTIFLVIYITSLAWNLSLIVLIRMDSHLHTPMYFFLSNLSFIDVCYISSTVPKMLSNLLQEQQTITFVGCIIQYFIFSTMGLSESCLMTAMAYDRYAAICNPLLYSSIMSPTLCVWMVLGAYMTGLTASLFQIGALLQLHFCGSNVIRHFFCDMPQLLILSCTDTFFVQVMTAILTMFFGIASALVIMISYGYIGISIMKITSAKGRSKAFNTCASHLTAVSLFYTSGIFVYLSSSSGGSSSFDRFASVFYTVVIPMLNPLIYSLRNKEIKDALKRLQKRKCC
The procedure, abridged: as §1

In a further experiment the target is OR56A1 (Homo sapiens) (UniProt Q8NGH5). The procedure, abridged:
as §1

The next experiment has as its target OR56A3 (Homo sapiens) (UniProt Q8NH54). The essentials: as §1
Another experiment has as its target OR56A5 (Homo sapiens) (UniProt P0C7T3). The procedure, abridged:
as §1

In the next experiment the target is OR56B1 (Homo sapiens) (UniProt Q8NGI3). The essentials:
as §1

In a further experiment the target is OR56B4 (Homo sapiens) (UniProt Q8NH76). The procedure, abridged: as §1
Chain of OR56B4 (Homo sapiens) (Q8NH76 whole entry): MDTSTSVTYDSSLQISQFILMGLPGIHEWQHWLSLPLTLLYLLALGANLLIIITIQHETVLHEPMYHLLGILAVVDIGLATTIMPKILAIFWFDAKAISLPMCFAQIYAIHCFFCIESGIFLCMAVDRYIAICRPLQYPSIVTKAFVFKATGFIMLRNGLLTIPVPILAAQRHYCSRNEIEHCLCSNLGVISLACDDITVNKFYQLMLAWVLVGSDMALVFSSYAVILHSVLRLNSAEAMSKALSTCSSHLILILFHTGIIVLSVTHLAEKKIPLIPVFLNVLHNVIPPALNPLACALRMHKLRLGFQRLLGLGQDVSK
The next experiment has as its target OR5A1 (Homo sapiens) (UniProt Q8NGJ0). The procedure, abridged: as §1
Another experiment has as its system OR5A1 D183N. The essentials:
as §1

Another experiment addresses OR5A2 (Homo sapiens) (UniProt Q8NGI9). The procedure, abridged:
as §1

A further experiment has as its target OR5AK2 (Homo sapiens) (UniProt Q8NH90). The essentials: as §1
The next experiment concerns the target OR5AP2 (Homo sapiens) (UniProt Q8NGF4). The procedure, abridged: as §1
For another experiment, the target named is OR5AR1 (Homo sapiens) (UniProt Q8NGP9). The essentials: as §1
Chain of OR5AR1 (Homo sapiens) (Q8NGP9 whole entry): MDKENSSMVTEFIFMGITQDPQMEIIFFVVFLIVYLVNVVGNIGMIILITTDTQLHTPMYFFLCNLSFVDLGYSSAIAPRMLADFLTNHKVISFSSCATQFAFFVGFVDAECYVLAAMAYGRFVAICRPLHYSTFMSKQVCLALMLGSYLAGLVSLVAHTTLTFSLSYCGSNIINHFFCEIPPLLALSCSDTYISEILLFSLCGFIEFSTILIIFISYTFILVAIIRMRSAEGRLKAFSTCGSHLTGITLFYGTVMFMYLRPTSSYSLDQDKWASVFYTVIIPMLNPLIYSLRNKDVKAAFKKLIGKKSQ
In another experiment the target is OR5AS1 (Homo sapiens) (UniProt Q8N127). The procedure, abridged: as §1
Chain of OR5AS1 (Homo sapiens) (Q8N127 whole entry): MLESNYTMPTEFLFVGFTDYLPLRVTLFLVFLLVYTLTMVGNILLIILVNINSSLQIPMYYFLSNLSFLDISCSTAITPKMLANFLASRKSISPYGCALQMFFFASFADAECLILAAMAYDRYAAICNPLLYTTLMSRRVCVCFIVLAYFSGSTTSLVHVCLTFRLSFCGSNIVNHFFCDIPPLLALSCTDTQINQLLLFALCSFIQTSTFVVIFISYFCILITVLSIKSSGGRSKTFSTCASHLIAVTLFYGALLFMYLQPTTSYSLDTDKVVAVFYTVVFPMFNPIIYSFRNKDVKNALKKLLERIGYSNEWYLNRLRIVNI
Another experiment deals with OR5AU1 (Homo sapiens) (UniProt Q8NGC0). The procedure, abridged: as §1
Chain of OR5AU1 (Homo sapiens) (Q8NGC0 whole entry): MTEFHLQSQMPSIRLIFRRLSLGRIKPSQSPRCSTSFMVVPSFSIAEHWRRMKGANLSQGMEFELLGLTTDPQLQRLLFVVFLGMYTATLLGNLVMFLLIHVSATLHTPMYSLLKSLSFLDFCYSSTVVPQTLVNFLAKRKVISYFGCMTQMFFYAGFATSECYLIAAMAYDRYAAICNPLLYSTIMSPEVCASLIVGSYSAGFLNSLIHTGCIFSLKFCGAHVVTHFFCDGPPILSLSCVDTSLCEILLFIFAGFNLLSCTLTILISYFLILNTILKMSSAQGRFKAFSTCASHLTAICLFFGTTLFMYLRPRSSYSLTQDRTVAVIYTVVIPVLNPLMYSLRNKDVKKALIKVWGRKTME
The target in a further experiment is OR5B12 (Homo sapiens) (UniProt Q96R08). The essentials: as §1
Chain of OR5B12 (Homo sapiens) (Q96R08 whole entry): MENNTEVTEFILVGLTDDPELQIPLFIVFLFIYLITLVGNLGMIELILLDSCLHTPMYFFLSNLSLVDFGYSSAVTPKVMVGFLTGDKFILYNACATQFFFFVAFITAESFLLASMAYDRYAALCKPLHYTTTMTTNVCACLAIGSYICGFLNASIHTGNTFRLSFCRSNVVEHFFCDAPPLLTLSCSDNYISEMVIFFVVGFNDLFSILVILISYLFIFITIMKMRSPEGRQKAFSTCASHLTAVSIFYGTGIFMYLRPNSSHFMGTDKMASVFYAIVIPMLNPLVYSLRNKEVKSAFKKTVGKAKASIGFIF
The target of a further experiment is OR52Z1P (Homo sapiens) (UniProt P0C646). The procedure, abridged: as §1
A further experiment has as its target OR56A4 (Homo sapiens) (UniProt Q8NGH8). The procedure, abridged:
as §1

The target in the next experiment is OR5AC1 (Homo sapiens) (UniProt P0C628). The procedure, abridged: as §1
Chain of OR5AC1 (Homo sapiens) (P0C628 whole entry): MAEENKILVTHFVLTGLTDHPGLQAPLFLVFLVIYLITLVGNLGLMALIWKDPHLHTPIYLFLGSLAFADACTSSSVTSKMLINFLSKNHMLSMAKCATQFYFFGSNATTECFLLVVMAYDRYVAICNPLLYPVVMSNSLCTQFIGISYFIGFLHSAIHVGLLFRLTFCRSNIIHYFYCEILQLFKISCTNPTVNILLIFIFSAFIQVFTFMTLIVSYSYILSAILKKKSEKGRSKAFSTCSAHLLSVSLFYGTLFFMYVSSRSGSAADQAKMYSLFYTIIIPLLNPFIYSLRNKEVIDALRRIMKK
In the next experiment the target is OR5AL1 (Homo sapiens) (UniProt P0C617). The essentials:
as §1

Molecules are shown by their SMILES.
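Further: active if original authors judged signal statistically different from baseline.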

Chain of OR56A5 (Homo sapiens) (P0C7T3 whole entry): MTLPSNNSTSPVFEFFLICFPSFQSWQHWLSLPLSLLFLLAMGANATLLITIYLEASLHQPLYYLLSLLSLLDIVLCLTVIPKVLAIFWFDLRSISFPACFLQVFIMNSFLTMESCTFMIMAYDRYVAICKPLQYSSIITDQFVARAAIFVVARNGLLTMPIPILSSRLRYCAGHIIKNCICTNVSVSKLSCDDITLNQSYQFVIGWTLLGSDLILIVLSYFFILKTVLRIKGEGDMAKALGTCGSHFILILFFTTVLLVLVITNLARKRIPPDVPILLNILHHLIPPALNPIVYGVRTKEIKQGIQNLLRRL
Chain of OR5A1 (Homo sapiens) (Q8NGJ0 whole entry): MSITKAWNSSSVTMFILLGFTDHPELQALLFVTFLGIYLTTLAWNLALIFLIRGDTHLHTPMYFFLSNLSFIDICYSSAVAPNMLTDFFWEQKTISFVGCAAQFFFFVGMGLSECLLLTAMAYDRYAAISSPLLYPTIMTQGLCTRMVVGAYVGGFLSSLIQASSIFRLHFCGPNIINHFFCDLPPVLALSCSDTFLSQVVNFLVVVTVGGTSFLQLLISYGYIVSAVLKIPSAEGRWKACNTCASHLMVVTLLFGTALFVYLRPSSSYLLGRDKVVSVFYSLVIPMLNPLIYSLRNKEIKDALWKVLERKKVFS
Chain of OR56A3 (Homo sapiens) (Q8NH54 whole entry): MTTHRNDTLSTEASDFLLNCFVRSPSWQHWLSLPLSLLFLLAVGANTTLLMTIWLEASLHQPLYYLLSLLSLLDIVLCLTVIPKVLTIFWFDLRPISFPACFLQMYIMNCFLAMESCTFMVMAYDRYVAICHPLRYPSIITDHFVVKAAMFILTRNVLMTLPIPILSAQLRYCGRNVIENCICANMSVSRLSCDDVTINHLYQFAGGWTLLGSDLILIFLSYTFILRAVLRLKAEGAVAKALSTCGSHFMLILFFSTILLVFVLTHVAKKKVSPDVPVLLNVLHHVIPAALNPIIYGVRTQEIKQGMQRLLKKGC
Chain of OR56B1 (Homo sapiens) (Q8NGI3 whole entry): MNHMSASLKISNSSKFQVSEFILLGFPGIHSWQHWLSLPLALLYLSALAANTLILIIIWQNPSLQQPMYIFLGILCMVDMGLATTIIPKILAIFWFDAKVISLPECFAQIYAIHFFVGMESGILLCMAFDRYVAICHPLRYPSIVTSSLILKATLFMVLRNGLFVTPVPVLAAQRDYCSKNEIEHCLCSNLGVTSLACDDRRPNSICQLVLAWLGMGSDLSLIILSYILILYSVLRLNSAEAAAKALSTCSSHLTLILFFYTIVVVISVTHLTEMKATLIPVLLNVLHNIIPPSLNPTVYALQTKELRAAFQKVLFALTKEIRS
Chain of OR5AK2 (Homo sapiens) (Q8NH90 whole entry): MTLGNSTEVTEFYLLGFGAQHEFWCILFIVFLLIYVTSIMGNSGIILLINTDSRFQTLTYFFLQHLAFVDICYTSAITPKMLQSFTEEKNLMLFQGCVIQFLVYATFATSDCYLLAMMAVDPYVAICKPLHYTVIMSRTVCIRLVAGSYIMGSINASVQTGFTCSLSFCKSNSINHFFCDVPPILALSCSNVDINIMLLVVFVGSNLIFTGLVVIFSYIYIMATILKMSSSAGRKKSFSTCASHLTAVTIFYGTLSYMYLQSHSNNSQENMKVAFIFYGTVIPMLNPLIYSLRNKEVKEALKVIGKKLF
Chain of OR5AP2 (Homo sapiens) (Q8NGF4 whole entry): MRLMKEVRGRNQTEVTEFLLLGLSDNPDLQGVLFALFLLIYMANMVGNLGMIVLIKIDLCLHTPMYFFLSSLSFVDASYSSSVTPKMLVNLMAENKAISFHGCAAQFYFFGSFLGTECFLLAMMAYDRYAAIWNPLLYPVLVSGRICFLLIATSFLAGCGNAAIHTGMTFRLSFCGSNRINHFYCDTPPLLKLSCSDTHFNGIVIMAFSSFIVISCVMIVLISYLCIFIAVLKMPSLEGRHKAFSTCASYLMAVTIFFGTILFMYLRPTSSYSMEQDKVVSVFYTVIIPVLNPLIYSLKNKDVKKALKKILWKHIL
Chain of OR56A1 (Homo sapiens) (Q8NGH5 whole entry): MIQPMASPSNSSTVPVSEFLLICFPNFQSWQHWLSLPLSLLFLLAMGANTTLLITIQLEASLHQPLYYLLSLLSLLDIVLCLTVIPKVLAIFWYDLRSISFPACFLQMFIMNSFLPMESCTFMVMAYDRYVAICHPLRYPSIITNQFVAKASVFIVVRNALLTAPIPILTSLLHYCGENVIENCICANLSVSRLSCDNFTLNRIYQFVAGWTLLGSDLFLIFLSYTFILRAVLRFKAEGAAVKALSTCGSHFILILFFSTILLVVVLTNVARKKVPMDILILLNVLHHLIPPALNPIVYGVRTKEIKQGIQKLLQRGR
Chain of OR5A2 (Homo sapiens) (Q8NGI9 whole entry): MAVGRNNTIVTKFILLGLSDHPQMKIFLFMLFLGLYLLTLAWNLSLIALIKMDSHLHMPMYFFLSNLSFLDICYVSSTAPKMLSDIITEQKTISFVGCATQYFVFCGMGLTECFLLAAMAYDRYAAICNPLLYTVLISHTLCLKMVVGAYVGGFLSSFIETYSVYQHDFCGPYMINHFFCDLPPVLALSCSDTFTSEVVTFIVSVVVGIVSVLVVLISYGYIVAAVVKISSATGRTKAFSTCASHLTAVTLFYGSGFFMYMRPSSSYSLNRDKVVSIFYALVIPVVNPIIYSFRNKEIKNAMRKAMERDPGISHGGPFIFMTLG
Chain of OR56A4 (Homo sapiens) (Q8NGH8 whole entry): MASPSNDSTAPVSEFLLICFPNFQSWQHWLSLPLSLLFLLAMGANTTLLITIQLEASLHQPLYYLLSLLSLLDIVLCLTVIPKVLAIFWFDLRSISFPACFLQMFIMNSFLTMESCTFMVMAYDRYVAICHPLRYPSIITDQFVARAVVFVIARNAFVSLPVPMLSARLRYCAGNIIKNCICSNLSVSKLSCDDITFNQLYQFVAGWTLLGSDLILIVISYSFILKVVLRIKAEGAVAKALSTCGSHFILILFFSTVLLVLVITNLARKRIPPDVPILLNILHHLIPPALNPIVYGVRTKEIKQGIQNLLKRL
Chain of OR5A1 D183N (as listed by the source, stated change not applied): as the sequence (Q8NGJ0 whole entry) above, with D183N counted along it

Consider `O=Cc1ccccc1`, for which the “odorant receptor agonist call” value in the experiment with OR5AC2 (Homo sapiens) is “inactive”.

As to `O=CC=Cc1ccccc1`, the “odorant receptor agonist call” value in the experiment with OR5AC2 (Homo sapiens) was “inactive”.

As to `CC(=O)c1cc(C(C)(C)C)cc2c1CCC2(C)C`, the “odorant receptor agonist call” value in the experiment with OR5AN1 (Homo sapiens) is “inactive”.

As for `C=CCOC(=O)Cc1ccccc1`, the “odorant receptor agonist call” value in the experiment with OR56A1 (Homo sapiens), with OR56A3 (Homo sapiens), with OR56A5 (Homo sapiens), with OR56B1 (Homo sapiens), with OR56B4 (Homo sapiens) and in the experiment with OR5A1 (Homo sapiens) was “inactive” throughout. For the same compound, the “odorant receptor agonist call” value in the experiment with OR5A1 D183N, with OR5A2 (Homo sapiens), in the experiment with OR5AC2 (Homo sapiens), with OR5AK2 (Homo sapiens), with OR5AN1 (Homo sapiens) and in the experiment with OR5AP2 (Homo sapiens) was “inactive” in each case. Also, the “odorant receptor agonist call” value with OR5AR1 (Homo sapiens), in the experiment with OR5AS1 (Homo sapiens), with OR5AU1 (Homo sapiens) and in the experiment with OR5B12 (Homo sapiens) was “inactive” throughout.

Consider `CC(=O)c1cc2c(cc1C)C(C)(C)C(C)CC2(C)C` (stereo not given), for which the “odorant receptor agonist call” value in the experiment with OR5AN1 (Homo sapiens) was “inactive”.

Consider `C=CCc1ccc(OC)cc1`, for which, in the experiment with OR5AC2 (Homo sapiens), the “odorant receptor agonist call” value is “inactive”.

Turning to `Cc1c([N+](=O)[O-])c(C)c([N+](=O)[O-])c(C(C)(C)C)c1[N+](=O)[O-]`, the “odorant receptor agonist call” value with OR52Z1P (Homo sapiens), with OR56A1 (Homo sapiens), in the experiment with OR56A3 (Homo sapiens), in the experiment with OR56A4 (Homo sapiens), in the experiment with OR56A5 (Homo sapiens) and with OR56B1 (Homo sapiens) was “inactive” throughout. Moreover, the “odorant receptor agonist call” value with OR56B4 (Homo sapiens), with OR5A1 (Homo sapiens), with OR5A2 (Homo sapiens), with OR5AC1 (Homo sapiens), with OR5AC2 (Homo sapiens) and in the experiment with OR5AK2 (Homo sapiens) was “inactive” each time. Moreover, the “odorant receptor agonist call” value with OR5AL1 (Homo sapiens), in the experiment with OR5AP2 (Homo sapiens), with OR5AR1 (Homo sapiens), in the experiment with OR5AS1 (Homo sapiens), in the experiment with OR5AU1 (Homo sapiens) and with OR5B12 (Homo sapiens) was “inactive” throughout. Besides, the “odorant receptor agonist call” value in the experiment with OR5AN1 (Homo sapiens) was “active”.
